In PubChem BioAssay:
Activity calls are given as the source filed them.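 The calls were made as follows, unless noted: active = viability loss from added drug above about 55%, and viability with drug at most 40%, in both replicates (limit read from the data, passing the limit was not always enough); inconclusive = both conditions met in only one replicate; inactive = neither replicate meets both conditions.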

How the values were obtained:
[1] = Her2 expression decrease, cell viability multiplex – SKBR3 breast tumor cells, AlphaScreen, ATP viability, primary screen (AID 461;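 active = Her2 level under about 52% in both replicate screens, with viability over 70% of control, limit read from the data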;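 as to Her2 level: lower value means less Her2 protein in the cells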;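 as to viability: percent of carrier control wells set as 100% viability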); conditions: SKBR3 Her2 protein level, 18-24 h, measured here: SKBR3 viability, ATP luminescence, at 10 µM
[2] = target: Receptor tyrosine-protein kinase erbB-2 (Homo sapiens) (UniProt P04626); experiment: as above; conditions: 18-24 h, at 10 µM, stronger effect = lower value
Receptor tyrosine-protein kinase erbB-2 (Homo sapiens), sequence (P04626 whole entry, looked up): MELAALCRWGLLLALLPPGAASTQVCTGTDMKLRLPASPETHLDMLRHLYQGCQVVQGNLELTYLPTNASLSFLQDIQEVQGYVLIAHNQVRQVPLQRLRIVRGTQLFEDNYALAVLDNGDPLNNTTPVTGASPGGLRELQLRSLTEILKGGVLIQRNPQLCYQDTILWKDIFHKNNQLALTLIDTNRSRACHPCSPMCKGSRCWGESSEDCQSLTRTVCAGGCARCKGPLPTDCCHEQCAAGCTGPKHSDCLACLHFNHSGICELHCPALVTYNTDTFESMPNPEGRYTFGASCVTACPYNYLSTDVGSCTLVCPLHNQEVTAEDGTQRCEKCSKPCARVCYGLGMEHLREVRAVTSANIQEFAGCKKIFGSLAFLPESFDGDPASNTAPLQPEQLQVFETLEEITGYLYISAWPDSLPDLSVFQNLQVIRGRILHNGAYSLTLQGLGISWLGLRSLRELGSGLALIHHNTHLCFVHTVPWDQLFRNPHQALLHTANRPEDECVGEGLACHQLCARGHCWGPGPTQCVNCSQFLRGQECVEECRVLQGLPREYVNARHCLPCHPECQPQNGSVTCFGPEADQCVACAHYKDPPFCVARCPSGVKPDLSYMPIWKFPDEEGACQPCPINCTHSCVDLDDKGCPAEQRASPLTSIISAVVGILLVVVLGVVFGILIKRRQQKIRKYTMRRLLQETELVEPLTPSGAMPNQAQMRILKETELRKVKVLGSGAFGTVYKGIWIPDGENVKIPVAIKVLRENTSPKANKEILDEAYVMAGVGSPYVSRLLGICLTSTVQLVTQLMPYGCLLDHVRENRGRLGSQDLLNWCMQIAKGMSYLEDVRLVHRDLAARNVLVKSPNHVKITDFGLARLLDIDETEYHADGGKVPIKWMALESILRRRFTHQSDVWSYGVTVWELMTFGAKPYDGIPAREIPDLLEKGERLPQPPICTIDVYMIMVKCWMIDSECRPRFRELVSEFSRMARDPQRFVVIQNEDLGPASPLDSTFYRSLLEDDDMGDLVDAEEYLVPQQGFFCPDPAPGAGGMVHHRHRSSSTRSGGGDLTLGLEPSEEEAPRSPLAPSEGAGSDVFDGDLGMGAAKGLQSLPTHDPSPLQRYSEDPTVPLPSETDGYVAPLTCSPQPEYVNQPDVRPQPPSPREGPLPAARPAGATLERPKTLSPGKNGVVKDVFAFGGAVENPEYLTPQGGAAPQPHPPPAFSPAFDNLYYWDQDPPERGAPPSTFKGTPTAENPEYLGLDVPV

[3] = reduced viability of SK-BR-3 breast cancer cells – cell-based, 24 h, human, pilot screen (AID 572;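 active = viability at or below 10% of carrier control in both of two separate runs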;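 also: compound exposure lasted between 18 and 24 h rather than exactly 24 h; 100% = carrier-treated control wells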); conditions: SK-BR-3 viability, CellTiter-Glo luminescence, at 10 µM, stronger effect = lower value
[4] = HUVEC growth inhibition – cell-based, human, primary screen (AID 575;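 active = viability at or below 30% in both replicate assays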;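 also: 100% = median of untreated cell wells with 0.1% DMSO on each plate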); conditions: HUVEC proliferation, CellTiter-Glo luminescence, 72 h; at 10 µM; stronger effect = lower value
Method in brief: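 Timing: 72 h treatment at 37 °C; material: HUVEC primary cells; technique: CellTiter-Glo luminescence measuring cellular ATP; controls: vehicle and MePR control wells; measure: percent of median DMSO-control luminescence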

[5] = H69AR cell proliferation blockers – human, duplicate replicates, primary screen (AID 580;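 active = viability at or under a set limit in both replicates, limit being median viability minus 3 SD, cut at about 48% in these data, passing the limit was not always enough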;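 also: 100% = mean luminescence of untreated wells and 0% = no signal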); conditions: H69AR lung tumor cells viability, ATP luminescence, 72 h; at 10 µM; stronger effect = lower value
[6] = MRP1 drug-resistance reversers in H69AR cells – cell-based, doxorubicin co-treatment, pilot screen (AID 601); conditions: CellTiter-Glo, 72 h, at 10 µM; for differential viability (reversal): stronger effect = higher value
[7] = yeast transport mutant growth inhibition pilot in 384-well plates, post-Golgi transport modulator project (AID 636; in the data active = inhibition above about 31%); conditions: absorbance 615 nm, about 18 h, stronger effect = higher value
[8] = growth suppression of yeast trafficking mutant, preliminary HTS, modulators of trafficking downstream of Golgi apparatus project, 1536-format plate, OD 615 nm (AID 637; in the data active = inhibition above about 30%); conditions: yeast transport mutant growth, absorbance 615 nm, 18 h; stronger effect = higher value
[9] = H69AR cells + 2 uM doxorubicin, measured here: viability with 2 uM doxorubicin, stronger effect = lower value
[10] = H69AR cells, compound alone cytotoxicity

SMILES | viability [1] [%] | Her2 level [2] | viability [3] | viability [4] | viability [5] | differential viability (reversal) ([6]; H69AR cells + 2 uM doxorubicin) | viability [6, 9] [%] | viability [6, 10] [%] | inhibition [7] | inhibition [8]
COCCNC(=O)c1c(N)n(CCC2=CCCCC2)c2nc3ccccc3nc12 | 102 | 92% (inactive) | 102% (inactive) | 78.3% (inactive) | 89% (inactive) | 10.8% (inactive) | 78.2 | 89 | -6.03% (inactive) | -2.38% (inactive)
O=c1c2ccccc2nnn1CSc1nc2cc(Cl)ccc2c(=O)n1Cc1ccco1 | 102 | 104% (inactive) | 102% (inactive) | 81.5% (inactive) | 86.4% (inactive) | 4.62% (inactive) | 81.7 | 86.4 | -0.53% (inactive) | -4.03% (inactive)
CCCn1c(SCC(=O)N2CCCc3ccccc32)nnc1-c1ccccn1 | 84.5 | 102% (inactive) | 84.5% (inactive) | 103% (inactive) | 95.1% (inactive) | 1.95% (inactive) | 93.2 | 95.1 | -4.67% (inactive) | 5.16% (inactive)
COCCn1c(SCC(=O)N(C(C)C)C(C)C)nnc1-c1cc2ccccc2cc1O | 96 | 91.5% (inactive) | 96% (inactive) | 106% (inactive) | 88.3% (inactive) | 0.38% (inactive) | 88 | 88.3 | -1.3% (inactive) | -5.5% (inactive)
O=C(CN1C(=O)C2C3C=CC(C3)C2C1=O)NCc1ccc2c(c1)OCO2 (stereo not given) | 102 | 109% (inactive) | 102% (inactive) | 97.9% (inactive) | 98.2% (inactive) | 8.13% (inactive) | 90.1 | 98.2 | -1.43% (inactive) | -7.78% (inactive)
O=C1CS/C(=N\C(=O)N2c3ccccc3Sc3ccccc32)N1 | 102 | 98.5% (inactive) | 102% (inactive) | 94% (inactive) | 105% (inactive) | 14.4% (inactive) | 90.2 | 105 | -7.07% (inactive) | 1.29% (inactive)
CCOc1ccc(-n2c(=O)cc(N3CCN(c4ccccc4)CC3)[nH]c2=O)cc1 | 94 | 84% (inactive) | 94% (inactive) | 96.1% (inactive) | 103% (inactive) | 7.43% (inactive) | 95.6 | 103 | -6.13% (inactive) | 6.07% (inactive)
CCN(CC)C(=O)CSc1nnc([C@@H](N)Cc2ccccc2)o1 | 82 | 106% (inactive) | 82% (inactive) | 98.5% (inactive) | 98.2% (inactive) | 3.4% (inactive) | 94.8 | 98.2 | -1.87% (inactive) | 35.4% (active)
Cc1cccc(-c2c3c(=O)n(C)c(=O)n(C)c3cn2-c2ccc(O)cc2)c1 | 102 | 80% (inactive) | 102% (inactive) | 108% (inactive) | 86.6% (inactive) | -6.51% (inactive) | 93.1 | 86.6 | -3.11% (inactive) | -2.38% (inactive)
O=C1CN=C(Nc2cccc(C(F)(F)F)c2)N1C1CCCC1 | 97 | 119% (inactive) | 97% (inactive) | 101% (inactive) | 82.5% (inactive) | -15.2% (inactive) | 97.7 | 82.5 | -3.33% (inactive) | -1.8% (inactive)
CCOC(=O)N1CCN(Cc2cc(=O)oc3ccc4ccccc4c23)CC1 | 91.5 | 86% (inactive) | 91.5% (inactive) | 79.9% (inactive) | 87.3% (inactive) | 7.66% (inactive) | 79.6 | 87.3 | -7.07% (inactive) | 2.86% (inactive)
COc1ccccc1CN1C(=S)SC(C)(C)C1NO (stereo not given) | 100 | 93.5% (inactive) | 100% (inactive) | 73.8% (inactive) | 98.3% (inactive) | 8.72% (inactive) | 89.6 | 98.3 | -3.73% (inactive) | 2.42% (inactive)
CCOc1ccccc1CN1C(=O)c2ccccc2C1C(=O)NCC1CCCO1 (stereo not given) | 104 | 104% (inactive) | 104% (inactive) | 98.3% (inactive) | 101% (inactive) | -4.52% (inactive) | 105 | 101 | -1.47% (inactive) | -0.32% (inactive)
Fc1ccc(NCc2nnc(SCc3nnc(-c4ccccc4)o3)n2CC2CCCO2)cc1 (stereo not given) | 96.5 | 109% (inactive) | 96.5% (inactive) | 97.8% (inactive) | 78.9% (inactive) | -18.4% (inactive) | 97.3 | 78.9 | -0.54% (inactive) | 15.4% (inactive)
CCOC(=O)N1CCN(C(=O)c2n[nH]c(=O)c3ccccc23)CC1 | 85 | 101% (inactive) | 85% (inactive) | 95.1% (inactive) | 91.6% (inactive) | 1.86% (inactive) | 89.8 | 91.6 | -1.6% (inactive) | 19% (inactive)
COc1ccc(/C(O)=C2/C(=O)C(=O)N(CCN(C)C)C2c2ccccn2)cc1OC (stereo not given) | 92.5 | 91.5% (inactive) | 92.5% (inactive) | 103% (inactive) | 91.5% (inactive) | 3.17% (inactive) | 88.3 | 91.5 | -4.19% (inactive) | -6.19% (inactive)

SMILES | viability [1] [%] | Her2 level [2] | viability [3] | viability [4] | viability [5] | differential viability (reversal) ([6]; H69AR cells + 2 uM doxorubicin) | viability [6, 9] [%] | viability [6, 10] [%] | inhibition [7] | inhibition [8]
Cc1ccc(-c2nnn(CC(=O)NC3CC4CCC3C4)n2)cc1 (stereo not given) | 109 | 91% (inactive) | 109% (inactive) | 118% (inactive) | 93.3% (inactive) | 5.1% (inactive) | 88.2 | 93.3 | -6.58% (inactive) | -6.77% (inactive)
CN(C)c1nc(SCCOC(=O)c2ccccc2)nc(N(C)C)n1 | 96 | 80.5% (inactive) | 96% (inactive) | 82.1% (inactive) | 101% (inactive) | 16.4% (inactive) | 85 | 101 | -4.47% (inactive) | -2.67% (inactive)
CCN(CCNC(=O)C1CCN(S(C)(=O)=O)CC1)c1ccccc1 | 91 | 104% (inactive) | 91% (inactive) | 93.3% (inactive) | 88.2% (inactive) | 5.42% (inactive) | 82.8 | 88.2 | -1.67% (inactive) | -1% (inactive)
CC(=O)Nc1ccc(OCC(O)Cn2nc(C)nc2C)cc1 (stereo not given) | 93 | 86.5% (inactive) | 93% (inactive) | 81.3% (inactive) | 91% (inactive) | -5.46% (inactive) | 96.5 | 91 | -1.67% (inactive) | -4.83% (inactive)
CCOC(=O)CC(=O)CSc1[nH]c(=O)cc(C)c1C#N | 87.5 | 106% (inactive) | 87.5% (inactive) | 99.3% (inactive) | 108% (inactive) | 4.69% (inactive) | 104 | 108 | -4.8% (inactive) | -0.16% (inactive)
O=C(/C=N/O)Nc1cccnc1 | 110 | 90% (inactive) | 110% (inactive) | 91.3% (inactive) | 83.2% (inactive) | -6.35% (inactive) | 89.6 | 83.2 | -1.84% (inactive) | 3.71% (inactive)
COc1ccccc1Cn1nnc2c(=O)[nH]c(C3CCN(C(=O)c4ccccc4Cl)CC3)nc21 | 93 | 95.5% (inactive) | 93% (inactive) | 102% (inactive) | 82.2% (inactive) | 54.1% (inactive) | 28.1 | 82.2 | -3.64% (inactive) | 0.48% (inactive)
CCOC(=O)c1cn(CC)c2cc(N3CCOCC3)c(F)cc2c1=O | 104 | 106% (inactive) | 104% (inactive) | 94.6% (inactive) | 90.8% (inactive) | -10.3% (inactive) | 101 | 90.8 | 2.16% (inactive) | -0.63% (inactive)
O=C(CN1CCN(C(=O)c2ccccc2)CC1)Nc1ncc(Br)cc1Br | 76.5 | 100% (inactive) | 76.5% (inactive) | 92.2% (inactive) | 77.9% (inactive) | -6.92% (inactive) | 84.8 | 77.9 | -2.4% (inactive) | -5.74% (inactive)
COc1nc(N2CCOCC2)nc(-n2cccc2)n1 | 94.5 | 86.5% (inactive) | 94.5% (inactive) | 90.6% (inactive) | 87.4% (inactive) | 13.8% (inactive) | 73.6 | 87.4 | -4.08% (inactive) | -5.09% (inactive)
Cc1ccc(-c2nnc(N(C)C(=O)c3ccccn3)s2)cn1 | 133 | 94.5% (inactive) | 133% (inactive) | 90.9% (inactive) | 103% (inactive) | 20.9% (inactive) | 82.3 | 103 | -6.85% (inactive) | -4.6% (inactive)
CCOc1ccccc1NC(=O)CCN1CCN(S(=O)(=O)c2ccc(Br)cc2)CC1 | 119 | 87.5% (inactive) | 119% (inactive) | 100% (inactive) | 86.9% (inactive) | 11.2% (inactive) | 75.7 | 86.9 | -6.8% (inactive) | 1.13% (inactive)
C=CC(O)(C#CCN(CC)CC)c1ccccc1 (stereo not given) | 96.5 | 89% (inactive) | 96.5% (inactive) | 102% (inactive) | 99.9% (inactive) | 10.1% (inactive) | 89.9 | 99.9 | -2.03% (inactive) | -0.63% (inactive)
CC(C)(C)NC(=O)Cn1nnnc1-c1nonc1N | 93 | 94.5% (inactive) | 93% (inactive) | 109% (inactive) | 105% (inactive) | 13.3% (inactive) | 91.3 | 105 | -6.53% (inactive) | 5.25% (inactive)
CCc1[nH]nc2c1C(c1cccc(OC(=O)N3CCOCC3)c1)C(C#N)=C(N)O2 (stereo not given) | 133 | 124% (inactive) | 133% (inactive) | 103% (inactive) | 89.5% (inactive) | -9.21% (inactive) | 98.8 | 89.5 | -3.42% (inactive) | 0.95% (inactive)
